Measurements reported in ChEMBL document CHEMBL4765263, “Design, synthesis, biological evaluation of 6-(2-amino-1H-benzo[d]imidazole-6-yl)quinazolin-4(3H)-one derivatives as novel anticancer agents with Aurora kinase inhibition” (Eur J Med Chem, 2020).

Legend:
MDA-MB-231 = assay: Cytotoxicity against human MDA-MB-231 cells assessed as reduction in cell viability incubated for 72 hrs by MTT assay; format: functional, cell-based; settings: MDA-MB-231, 72 h
Method in brief: (§1)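 MTT viability assay. Cells kept in DMEM with 10% FBS at 37 °C and 5% CO2. Seeded at 5×10^3 cells per well and exposed to a range of compound concentrations from 20 mM DMSO stocks. IC50 is the mean of triplicate measurements.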

PC-3 = assay: Cytotoxicity against human PC-3 cells assessed as reduction in cell viability incubated for 72 hrs by MTT assay; format: functional, cell-based; settings: PC-3, 72 h; method in brief: as §1
SH-SY5Y = assay: Cytotoxicity against human SH-SY5Y cells assessed as reduction in cell viability incubated for 72 hrs by MTT assay; format: functional, cell-based; method in brief: as §1
[1] = Solubility of compound in water; format: physicochemical; settings: buffer
Aurora kinase A = biological target: T1, Aurora kinase A (Homo sapiens, UniProt O14965); assay: Inhibition of Aurora A (unknown origin) incubated for 1 hrs by HTRF assay
T1 sequence (O14965 whole entry): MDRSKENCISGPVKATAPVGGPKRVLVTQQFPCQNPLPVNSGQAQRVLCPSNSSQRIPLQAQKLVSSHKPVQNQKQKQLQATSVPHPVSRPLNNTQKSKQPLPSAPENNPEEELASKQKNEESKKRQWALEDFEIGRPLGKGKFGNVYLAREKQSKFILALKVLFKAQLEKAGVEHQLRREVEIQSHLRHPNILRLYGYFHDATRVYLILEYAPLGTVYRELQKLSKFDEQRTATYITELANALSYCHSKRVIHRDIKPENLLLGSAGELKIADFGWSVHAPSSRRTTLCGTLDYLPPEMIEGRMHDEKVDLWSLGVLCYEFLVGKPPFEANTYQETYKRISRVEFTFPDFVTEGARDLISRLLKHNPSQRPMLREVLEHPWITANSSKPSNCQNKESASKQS

Aurora kinase B = Aurora kinase B (Homo sapiens, UniProt Q96GD4); assay: Inhibition of Aurora B (unknown origin) incubated for 1 hrs by HTRF assay
Chain of Aurora kinase B (Q96GD4 whole entry): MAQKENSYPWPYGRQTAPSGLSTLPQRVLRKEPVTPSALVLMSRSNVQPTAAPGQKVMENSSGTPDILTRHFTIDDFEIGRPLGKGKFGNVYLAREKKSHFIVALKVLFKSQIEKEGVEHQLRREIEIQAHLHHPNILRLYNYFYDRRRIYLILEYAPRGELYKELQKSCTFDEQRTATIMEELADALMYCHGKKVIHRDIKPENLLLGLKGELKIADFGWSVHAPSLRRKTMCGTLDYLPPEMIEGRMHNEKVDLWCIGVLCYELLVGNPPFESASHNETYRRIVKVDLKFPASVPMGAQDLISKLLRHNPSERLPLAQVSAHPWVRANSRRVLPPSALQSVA

| SMILES | IC50 (MDA-MB-231) | IC50 (PC-3) | IC50 (SH-SY5Y) | solubility [1] | IC50 (Aurora kinase A) | IC50 (Aurora kinase B) |
| --- | --- | --- | --- | --- | --- | --- |
| O=C(Nc1nc2ccc(-c3ccc4ncn(CCN5CCOCC5)c(=O)c4c3)cc2[nH]1)C1CCCCC1 | 10.2 µM | 16.5 µM | 14.2 µM |  |  |  |
| CCS(=O)(=O)Nc1nc2ccc(-c3ccc4ncn(C)c(=O)c4c3)cc2[nH]1 | > 20 µM | > 20 µM | > 20 µM |  |  |  |
| CCC(=O)Nc1nc2ccc(-c3ccc4ncn(CCc5c[nH]c6ccccc56)c(=O)c4c3)cc2[nH]1 | 0.55 µM | 1.67 µM | 1.23 µM | Insoluble | 0.0271 µM | 0.33 µM |
| CCC(=O)Nc1nc2ccc(-c3ccc4ncn(CCN5CCCCC5)c(=O)c4c3)cc2[nH]1 | 1.23 µM | 6.57 µM | 4.02 µM |  |  |  |
| COC(=O)Nc1nc2ccc(-c3ccc4ncn(CCN5CCOCC5)c(=O)c4c3)cc2[nH]1 | > 20 µM | > 20 µM | > 20 µM | Soluble |  |  |
